Assay results reported in ChEMBL document CHEMBL2177013, “Synthesis and biological evaluation of tylophorine-derived dibenzoquinolines as orally active agents: exploration of the role of tylophorine e ring on biological activity” (J Med Chem, 2012).
In brackets after ≈: the same amount, converted by molar mass. Activity calls are given as the source filed them. No cut-off for these calls is given here.

Legend:
[1] = Oral bioavailability in Sprague-Dawley rat at 3 mg/kg by HPLC-MS method; format: ADME, organism-based; details: in vivo
Summary of the method: (§1)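 Male rats (330−380 g, 9−10 weeks), jugular vein cannula implanted 1 day before, fasted. 3 mg/kg given iv or orally (n = 3) in DMA/PEG400 30/70 v/v. Blood (150 μL) drawn at 0, 2, 5 (iv only), 15, 30 min and 1, 2, 4, 6, 8, 12, 24 h; plasma analysed by HPLC-MS; noncompartmental analysis.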

[2] = AUC (0 to infinity) in Sprague-Dawley rat at 3 mg/kg, po by HPLC-MS method; format: ADME, organism-based; set-up: dose 3 mg/kg, route oral, time infinity; details: plasma
Summary of the method: (§2)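 Male rats (330−380 g, 9−10 weeks old), jugular vein cannulated 1 day before dosing, fasted; 3 mg/kg iv or oral in DMA/PEG400 (30/70, v/v), n = 3. Blood (150 μL) drawn at 0, 2, 5 (iv only), 15, 30 min and 1, 2, 4, 6, 8, 12, 24 h, kept on ice; plasma analysed by HPLC-MS; noncompartmental analysis.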

[3] = Tmax in Sprague-Dawley rat at 3 mg/kg, po by HPLC-MS method; format: ADME, organism-based; set-up: dose 3 mg/kg, route oral; details: in vivo; summary of the method: as §1
[4] = Cmax in Sprague-Dawley rat at 3 mg/kg, po by HPLC-MS method; format: ADME, organism-based; set-up: dose 3 mg/kg, route oral; details: in vivo; summary of the method: as §1
[5] = Apparent elimination half life in Sprague-Dawley rat at 3 mg/kg, po by HPLC-MS method; format: ADME, organism-based; set-up: dose 3 mg/kg, route oral; details: in vivo, read-out: betat1/2(app) (converted); summary of the method: as §1
[6] = AUC (0 to infinity) in Sprague-Dawley rat at 3 mg/kg, iv by HPLC-MS method; format: ADME, organism-based; set-up: time infinity, dose 3 mg/kg, route intravenous; details: plasma; summary of the method: as §2
[7] = Volume of distribution at steady state in Sprague-Dawley rat at 3 mg/kg, iv by HPLC-MS method; format: ADME, organism-based; set-up: dose 3 mg/kg, route intravenous; details: in vivo, read-out: Vdss; summary of the method: as §1
[8] = Clearance in Sprague-Dawley rat at 3 mg/kg, iv by HPLC-MS method; format: ADME, organism-based; set-up: dose 3 mg/kg, route intravenous; details: in vivo; summary of the method: as §1
[9] = Apparent elimination half life in Sprague-Dawley rat at 3 mg/kg, iv by HPLC-MS method; format: ADME, organism-based; set-up: dose 3 mg/kg, route intravenous; details: in vivo, read-out: betat1/2(app) (converted); summary of the method: as §1
[10] = Solubility in DMA; format: physicochemical
[11] = Solubility in DMSO; format: physicochemical
Summary of the method: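 Compound dissolved in DMSO with sonication; maximal volume before precipitation measured and used to calculate saturation solubility.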

[12] = tested on: Transmissible gastroenteritis virus; experiment: Antiviral activity against Transmissible gastroenteritis virus infected in ST cells assessed as reduction in caspase-3 activation pre-treated before virus infection measured 16 hrs post virus infection by Western blotting; format: functional, organism-based
Summary of the method: (§3)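 ST cells pretreated with compound, then infected with TGEV. Western blot for nucleocapsid (N) protein, caspase 3 (cleavage of procaspase 3) and GAPDH at 16 hpi. Representative of at least three independent experiments.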

[13] = tested on: Transmissible gastroenteritis virus; experiment: Antiviral activity against Transmissible gastroenteritis virus infected in ST cells assessed as reduction in N-protein expression pre-treated before virus infection measured 16 hrs post virus infection by Western blotting; format: functional, organism-based; summary of the method: as §3
RAW264.7 [14] = experiment: Reduction in LPS/INFgamma-induced COX2 protein expression in mouse RAW264.7 cells incubated for 20 hrs by Western blotting; format: functional, cell-based
Summary of the method: (§4)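 LPS/IFNγ-stimulated RAW264.7 cells treated with compound for 20 h. iNOS, COX-2 and GAPDH detected by Western blot; representative of at least three independent experiments.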

RAW264.7 [15] = experiment: Reduction in LPS/INFgamma-induced iNOS protein expression in mouse RAW264.7 cells incubated for 20 hrs by Western blotting; format: functional, cell-based; summary of the method: as §4
A549 [16] = experiment: Induction of c-Jun protein accumulation in human A549 cells incubated for 24 hrs by Western blotting; format: functional, cell-based
A549 [17] = experiment: Down regulation of cyclin A2 expression in human A549 cells incubated for 24 hrs by Western blotting; format: functional, cell-based
NCI-H460 [18] = experiment: Induction of c-Jun protein accumulation in human NCI-H460 cells incubated for 24 hrs by Western blotting; format: functional, cell-based
NCI-H460 [19] = experiment: Down regulation of cyclin A2 expression in human NCI-H460 cells incubated for 24 hrs by Western blotting; format: functional, cell-based
MCF7 [20] = experiment: Induction of c-Jun protein accumulation in human MCF7 cells incubated for 24 hrs by Western blotting; format: functional, cell-based
MCF7 [21] = experiment: Down regulation of cyclin A2 expression in human MCF7 cells incubated for 24 hrs by Western blotting; format: functional, cell-based
[22] = Cytotoxicity against mouse RAW264.7 cells; format: cell-based
Summary of the method: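 RAW264.7 cells stimulated with LPS/IFNγ and compound-treated in parallel with the NO assay; CC50 taken as concentration giving 50% inhibition of cell growth. Mean of at least three experiments, each in duplicate.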

RAW264.7 [23] = experiment: Antiinflammatory activity in mouse RAW264.7 cells assessed as inhibition of LPS-induced nitric oxide production incubated for 18 hrs by nitrate/nitrite assay; format: functional, cell-based; details: RAW264.7, 18 h
Summary of the method: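 RAW264.7 seeded 65000 cells/well, cultured 24 h, then medium replaced with complete medium containing IFNγ (20 ng/mL)/LPS (5 μg/mL) plus compound at various concentrations for 18 h; nitric oxide measured by Nitrate/Nitrite kit. EC50 as mean of at least three experiments, each in duplicate.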

[24] = tested on: Transmissible gastroenteritis virus; experiment: Antiviral activity against Transmissible gastroenteritis virus infected in ST cells pre-treated 2 hrs before virus infection measured 6 hrs post virus infection by immunofluorescent assay; format: functional, organism-based; details: Alphacoronavirus 1, ST
Summary of the method: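 ST cells, with or without 2 h compound pretreatment (10 concentrations), infected with TGEV at MOI 10. Immunofluorescence with anti-spike and anti-nucleocapsid antibodies at 6 hpi. EC50 from dose–response curves, mean of at least three experiments, each in duplicate.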

[25] = Growth inhibition of human HONE1 cells; format: functional
Summary of the method: (§5)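 Cells seeded per well: NUGC-3 4500, HONE-1 6000, MCF-7 6500, NCI-H460 2500, HepG2 10000, A549 5000; A549 grown in RPMI 1640 with 2 g/L NaHCO₃, 2 mM L-glutamine and 10% FBS. GI₅₀ = concentration giving 50% growth inhibition, mean of at least three experiments each in duplicate. Paclitaxel served as positive control.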

NUGC-3 = experiment: Growth inhibition of human NUGC3 cells; format: functional; summary of the method: as §5
NCI-H460 [26] = experiment: Growth inhibition of human NCI-H460 cells; format: functional; summary of the method: as §5
MCF7 [27] = experiment: Growth inhibition of human MCF7 cells; format: functional; summary of the method: as §5
A549 [28] = experiment: Growth inhibition of human A549 cells; format: functional; summary of the method: as §5
HepG2 = experiment: Growth inhibition of human HepG2 cells; format: functional; summary of the method: as §5
Murine hepatitis virus [29] = experiment: Antiviral activity against Murine hepatitis virus JHM infected in mouse DBT cells assessed as reduction in N-protein expression at 0.2 to 2 uM pre-treated 1 hr before virus infection and measured 24 hrs post infection by immunofluorescent assay; format: functional, organism-based
Summary of the method: (§6)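 DBT murine astrocytoma cells in DMEM/10% heat-inactivated FBS, seeded 2.8 × 10⁵ cells/well the day before infection. Medium switched to DMEM/2% FBS, compound added 1 h before MHV-JHM infection at MOI 0.005. Cytopathic effect viewed by phase contrast and N protein by immunofluorescence at 24 hpi.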

Murine hepatitis virus [30] = experiment: Antiviral activity against Murine hepatitis virus JHM infected in mouse DBT cells assessed as reduction in virus-induced cytopathic effect at 0.2 to 2 uM pre-treated 1 hr before virus infection and measured 24 hrs post infection by phase contrast microscopy; format: functional, organism-based; summary of the method: as §6
SF-268 = experiment: Growth inhibition of human SF268 cells; format: functional
Summary of the method: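 SF-268 glioblastoma cells seeded 7500 cells/well in 96-well plates; growth inhibition measured with compound. GI50 as mean of at least three experiments, each in duplicate; paclitaxel positive control.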

CCCN1CCc2c(c3cc(OC)c(OC)cc3c3cc(OC)c(OC)cc23)C1
bioavailability [1]: 62.8% | AUC(0-inf) [2]: 0.515 µg·h/mL | Tmax [3]: 4 h | Cmax [4]: 0.087 µg/mL | half-life [5]: 2.4 h | AUC(0-inf) [6]: 0.824 µg·h/mL | Vd [7]: 9 L/kg | clearance [8]: 3.65 L/h/kg | half-life [9]: 2.7 h | solubility [10]: soluble | solubility [11]: 50 mM (≈ 19.8 mg/mL) | Activity [12]: Active | Activity [13]: Active | Activity (RAW264.7 [14]): Active | Activity (RAW264.7 [15]): Active | Activity (A549 [16]): Active | Activity (A549 [17]): Active | Activity (NCI-H460 [18]): Active | Activity (NCI-H460 [19]): Active | Activity (MCF7 [20]): Active | Activity (MCF7 [21]): Active | CC50 [22]: > 4 µM | EC50 (RAW264.7 [23]): 1.38 µM | EC50 [24]: 0.83 µM | GI50 [25]: 1.21 µM | GI50 (NUGC-3): 0.47 µM | GI50 (NCI-H460 [26]): 0.45 µM | GI50 (MCF7 [27]): 0.51 µM | GI50 (A549 [28]): 0.73 µM | GI50 (HepG2): 0.77 µM

COc1cc2c3c(c4cc(OC)c(OC)cc4c2cc1OC)CN1CCC[C@@H]1C3 [TYLOPHORINE]
bioavailability [1]: 66% | solubility [10]: soluble | solubility [11]: 10 mM (≈ 3.93 mg/mL) | Activity (Murine hepatitis virus [29]): Active | Activity (Murine hepatitis virus [30]): Active | Activity [12]: Active | Activity [13]: Active | Activity (RAW264.7 [14]): Active | Activity (RAW264.7 [15]): Active | Activity (A549 [16]): Active | Activity (A549 [17]): Active | Activity (NCI-H460 [18]): Active | Activity (NCI-H460 [19]): Active | Activity (MCF7 [20]): Active | Activity (MCF7 [21]): Active | CC50 [22]: 1.24 µM | EC50 (RAW264.7 [23]): 0.27 µM | EC50 [24]: 0.08 µM | GI50 [25]: 0.27 µM | GI50 (NUGC-3): 0.19 µM | GI50 (SF-268): 0.27 µM | GI50 (NCI-H460 [26]): 0.23 µM | GI50 (MCF7 [27]): 0.24 µM
